The list is not random: actives were taken first. Their share in the collection is about 1.7%.
LMPTP block – LMPTP phosphatase inhibitors, primary screen, biochemical, fluorescence intensity, uHTS; AID 651560, 2012; Low molecular weight phosphotyrosine protein phosphatase (Homo sapiens), P24666; inhibition, % at 20 µM; actives 0.22% (n = 360,000); recombinant LMPTP-A, OMFP fluorogenic substrate;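 active means compounds that cut the enzyme signal by at least half of the control window in the single-dose screen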
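Test system: LMPTP-A phosphatase enzyme; input: 0.625 nM LMPTP-A final; reagent: OMFP substrate, 400 µM final; compound dosing: 20 µM single dose, 3% DMSO; incubation: 50 min dark incubation at room temperature; measured by: endpoint fluorescence intensity from OMFP dephosphorylation; measure: % inhibition relative to no-enzyme and uninhibited control wells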
SUMO1-SIM PPI – modulators of SUMO1 protein-protein interactions, primary screen, biochemical, uHTS. actives 0.33% (n = 360,000). SUMO1 binding to a labelled peptide, TR-FRET, 1 h. Small ubiquitin-related modifier 1 (Homo sapiens), P63165. inhibition, % at 20 µM. AID 602429, 2012; in the data active means inhibition above about 37%
STEP inh – STEP phosphatase inhibitors, primary screen, biochemical, fluorescence intensity, uHTS | AID 588621, 2011 | actives 0.25% (n = 360,000) | Tyrosine-protein phosphatase non-receptor type 5 (Homo sapiens), P54829 | inhibition, % at 20 µM | recombinant STEP, OMFP fluorogenic substrate;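 active means inhibition at 20 µM, scaled per plate between control wells, above about 37%, limit read from the data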
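System: STEP phosphatase, cell-free reaction; Buffer or medium: Bis-Tris pH 6.0 buffer with DTT, detergent; Incubation: 20 min at room temperature, dark; Measured by: fluorescence, 480/540 nm.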
DNMT1 inh – human DNMT1 methyltransferase inhibitors, primary screen, biochemical, molecular beacon, fluorescence, HinP1I cleavage, uHTS | DNA (cytosine-5)-methyltransferase 1 (Homo sapiens), P26358 | inhibition (reported as % activation of signal), % at 10 µM | actives 0.83% (n = 360,000); in the data active means inhibition above about 50%
Target sequence (P26358 504-1616 limits assumed): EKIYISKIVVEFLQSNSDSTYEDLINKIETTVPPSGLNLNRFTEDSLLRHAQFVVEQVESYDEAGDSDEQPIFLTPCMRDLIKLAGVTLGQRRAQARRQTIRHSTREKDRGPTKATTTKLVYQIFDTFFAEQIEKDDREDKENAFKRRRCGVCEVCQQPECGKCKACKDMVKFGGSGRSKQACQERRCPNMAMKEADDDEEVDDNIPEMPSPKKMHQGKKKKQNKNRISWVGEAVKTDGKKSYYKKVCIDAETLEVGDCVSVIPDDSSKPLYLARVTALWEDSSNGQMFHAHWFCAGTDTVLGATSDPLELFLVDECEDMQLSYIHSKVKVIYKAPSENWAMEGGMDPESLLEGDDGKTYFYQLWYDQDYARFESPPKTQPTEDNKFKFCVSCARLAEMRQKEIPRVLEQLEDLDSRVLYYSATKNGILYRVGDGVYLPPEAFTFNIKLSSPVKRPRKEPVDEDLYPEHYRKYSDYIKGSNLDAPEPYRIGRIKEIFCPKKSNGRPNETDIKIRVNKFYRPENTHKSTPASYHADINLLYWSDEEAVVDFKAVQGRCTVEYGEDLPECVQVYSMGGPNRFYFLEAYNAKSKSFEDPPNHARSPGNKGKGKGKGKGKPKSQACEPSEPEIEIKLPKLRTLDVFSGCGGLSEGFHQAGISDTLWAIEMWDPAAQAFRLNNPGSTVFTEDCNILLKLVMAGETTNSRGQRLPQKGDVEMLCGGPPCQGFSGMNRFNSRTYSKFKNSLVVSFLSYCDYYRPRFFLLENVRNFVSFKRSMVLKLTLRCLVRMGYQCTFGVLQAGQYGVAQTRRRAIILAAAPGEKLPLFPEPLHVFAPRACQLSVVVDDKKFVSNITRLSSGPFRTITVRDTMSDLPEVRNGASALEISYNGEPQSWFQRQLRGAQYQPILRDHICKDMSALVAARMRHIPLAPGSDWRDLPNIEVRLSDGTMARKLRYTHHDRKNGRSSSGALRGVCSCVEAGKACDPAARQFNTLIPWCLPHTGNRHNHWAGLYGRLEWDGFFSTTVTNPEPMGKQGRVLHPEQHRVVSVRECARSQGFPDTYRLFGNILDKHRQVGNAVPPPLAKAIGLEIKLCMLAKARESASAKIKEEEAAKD
Scp-1 inhibitor – Scp-1 phosphatase inhibitors, primary screen, biochemical, colorimetric, uHTS | inhibition, % at 20 µM | Carboxy-terminal domain RNA polymerase II polypeptide A small phosphatase 1 (Homo … | actives 0.88% (n = 340,000) | Recombinant Scp1, phosphopeptide, malachite green phosphate absorbance;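 active means inhibition above about 50% at 20 µM, limit read from the data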
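assay system = SCP-1 phosphatase catalytic domain, residues 76-261 | buffer or medium = 50 mM Tris acetate pH 5.5, 0.005% Tween-20, 10 mM MgCl2 | incubation = enzyme reaction 45 min at room temperature, colour 5 min, stabilisation 30 min | signal = Phosphate-binding colour reagent, absorbance read at 630 nm | measure = % inhibition at 20 µM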
Large screens that a line does not name were inactive.

C=CCn1c(N)c(C(=O)NCC2CCCO2)c2nc3ccccc3nc21 (centres undefined)	SUMO1-SIM PPI 44
COc1cc(C2C(C#N)=C(N)Oc3cc(C)oc(=O)c32)cc(OC)c1OC (centres undefined)	none
CCn1cc(C(=O)O)c(=O)c2cc(F)c(N3CCN(C(=S)NC(=O)c4ccc(F)cc4)CC3)cc21	LMPTP block 68
CC(=O)Nc1ccc(S(=O)(=O)NCC(C)NS(=O)(=O)c2ccc(NC(C)=O)cc2)cc1 (centres undefined)	none
O=C(CN1C(=O)NC2(CCOc3ccccc32)C1=O)c1ccc(F)cc1 (centres undefined)	none
O=C(COC(=O)C1CC2C=CC1C2)NCc1ccc(F)cc1 (centres undefined)	none
Cc1cc(N2CCCCC2)nc(-c2ccc(Br)cc2)n1	SUMO1-SIM PPI 45
C#CCOCCOCCOCCNc1nc(N2CCN(C(=O)CCCCCCCCCCNC(=O)[C@H](CCCCN)n3cc(C[C@@H](C)CC)nn3)CC2)nc(N2CCN(C(=O)CCCCCCCCCCNC(=O)[C@H](CCCCN)n3cc(C[C@@H](C)CC)nn3)CC2)n1	SUMO1-SIM PPI 67, Scp-1 inhibitor 53
COC(=O)c1sc(NC(=S)NC(=O)c2ccccc2F)nc1C	LMPTP block 72.6
CCCCNc1c2c3c(cccc3n(C)c1=O)C(=O)c1ccccc1-2	DNMT1 inh 192
CCN1/C(=C/c2ccc3cc(C)cc(C)c3[n+]2CC)Sc2cc(C)ccc21	LMPTP block 48.0
COc1ccc(C(=O)N2CCCCC2c2cc(C(=O)NCc3cccnc3)no2)cc1 (centres undefined)	none (no result: Scp-1 inhibitor)
O=C(NC1CCCCC1)c1sc(=S)n2c1[nH]c(=O)c1ccccc12	Scp-1 inhibitor 80.0
O=C1c2ccccc2-c2onc3c(N4CCN(CCO)CC4)cc(N4CCN(C(=O)c5ccco5)CC4)c1c23	SUMO1-SIM PPI 56
COc1ccccc1CNC(=O)Cn1c(=O)c2cccn2c2cccnc21	none
CC1CCCCC12NC(=O)N(CC(=O)Nc1nccs1)C2=O (centres undefined)	none
COc1ccc(NC(=O)CSc2n[nH]c(=O)n2C2CC2)cc1Cl	none
Cc1ccc(C(=O)c2c(C)oc3c2C(=O)C(=O)c2ccccc2-3)cc1	DNMT1 inh 52
OC(c1ccc(F)cc1)C(CN1CCOCC1)c1ccccc1 (centres undefined)	none
COc1ccc(N2CCN(Cc3cc(=O)oc4ccc(C)cc34)CC2)cc1	none
CCN1C(=O)CSC1=Nc1cccc(C(=O)O)c1	none
C/C=C(/C)C(=O)Nc1cccc(C2=NOC3(C2)C[C@H](C(N)=O)N(C(=O)c2ccc(Cl)cc2)C3)c1 (some centres undefined)	none
CCn1cc(C(=O)O)c(=O)c2cc(F)c(N3CCN(C(=S)NC(=O)c4ccccc4Br)CC3)cc21	LMPTP block 68
O=C(Nc1ccc(-c2nc3ccc(NC(=O)c4cccs4)cc3[nH]2)cc1)c1cccs1	SUMO1-SIM PPI 82.1, STEP inh 41.6
O=C(NC1CCSC1=O)c1ccccc1 (centres undefined)	none
CN(C)C(=O)c1c([N+](=O)[O-])ncn1C	none
C[C@H](CO)N1C[C@H](C)[C@@H](CN(C)S(=O)(=O)c2cn(C)cn2)Oc2ccc(NC(=O)Nc3ccc4c(c3)OCO4)cc2C1=O	none
COc1ccc(OC)c(NC(=O)COC(=O)c2c3c(nc4ccccc24)CCCC3)c1	none
O=C1[C@@H]2[C@@H]3C[C@@H]([C@H]4ON=C(c5ccc(OCc6ccccc6)cc5)[C@@H]34)[C@@H]2C(=O)N1c1ccc2c(c1)OCO2	none
CC(=O)Nc1ccc(OC(=O)c2c(-c3ccccc3Cl)noc2C)cc1	SUMO1-SIM PPI 37
C[C@@H]1CN([C@@H](C)CO)C(=O)c2cc(NC(=O)C3CC3)ccc2O[C@@H]1CN(C)C(=O)NC1CCCCC1	none
COc1cc([N+](=O)[O-])ccc1NC(=O)COC(=O)c1ccc(NC(N)=O)cc1	SUMO1-SIM PPI 44.9
Fc1ccccc1-c1nc(NC2CCCC2)c2ccccc2n1	LMPTP block 70
COCCn1cnnc1SCC(=O)Nc1sc2c(c1C#N)CCC2	none
Cn1ccnc1SCC(=O)NC1(C#N)CCCCC1	none
Cc1ccc(C(=O)c2sc(Nc3ccccc3)c(C#N)c2N)cc1	none
CC(=O)Nc1cc(-c2ccccc2N(C)C)cn2c(-c3cccc(C(F)(F)F)c3)cnc12	DNMT1 inh 60.9 (no result: Scp-1 inhibitor)
CC(C)c1ccc(S(=O)(=O)/N=C2/C=C(Sc3ncn[nH]3)C(=O)c3ccccc32)cc1	SUMO1-SIM PPI 91.7
CCn1c(SCC(=O)Nc2ccc3c(c2)c2ccccc2n3CC)nnc1-c1ccco1	DNMT1 inh 96, Scp-1 inhibitor 74
O=C1N/C(=N/S(=O)(=O)c2ccccc2)S/C1=C/c1cccnc1	none
O=S(=O)(c1ccc(N2CCOCC2)c(Cl)c1)N1CCOCC1	none
C/C=C/COC(=O)c1[nH]c2c(c1C)C(=O)CC(c1ccco1)C2 (centres undefined)	LMPTP block 61, Scp-1 inhibitor 52
CN(C)c1ccc(Sc2ccc3nc(N)nc(N)c3c2)cc1	LMPTP block 51 (no result: Scp-1 inhibitor)
COc1cccc(NC(=O)CN(C)C(=O)c2c(C)nn(CC(C)C)c2Cl)c1	none
CCc1nn2c(=O)cc(COc3ccc(/C=C4\C(=N)N5N=C(C)SC5=NC4=O)cc3)nc2s1	DNMT1 inh 59
O=C1CCCC(O)=C1N=Nc1cccc(C(=O)O)c1	Scp-1 inhibitor 61
COc1ccc(CSc2nc(O)cc(=O)n2CC(C)C)cc1F	none
COCCCNC(=O)C[C@H]1C[C@H](C(=O)N(C(C)C)C(C)C)[C@@]2(C)c3[nH]c4ccc(Cl)cc4c3CCN2C1=O	none
CCOC(=O)N1CCC(NC(=O)C(NS(=O)(=O)c2cccc3nsnc23)c2ccccc2)CC1 (centres undefined)	SUMO1-SIM PPI 46
CCOC(=O)c1sc(NC(=O)c2ccc(OC)cc2)nc1C	SUMO1-SIM PPI 55
Cc1ccc(-n2c(SCC(=O)Nc3ccc(Cl)cc3)nc(O)cc2=O)cc1	none
Nc1[nH]n(-c2ccccc2)c(=O)c1N=Nc1ccccc1[N+](=O)[O-]	none
CC(CC(=O)OCC(=O)Nc1ccc2[nH]c(=O)[nH]c2c1)c1ccccc1 (centres undefined)	SUMO1-SIM PPI 46
COc1ccc(Cl)cc1NC(=O)CN(C)C(=O)c1cc2c(s1)CCCC2	none
Cc1ccc(N2CC(C(=O)Nc3nnc(SCCC4OCCO4)s3)CC2=O)cc1C (centres undefined)	none
Cc1cc(C(=O)Nc2cccc(O)c2)c(C)o1	SUMO1-SIM PPI 37.5
N=c1c2c(-c3ccccc3)c(-c3ccccc3)n(Cc3ccccc3)c2ncn1CCCn1ccnc1	LMPTP block 57

From PubChem
